Sampled rows, rich in hits. Any-hit rate of the full collection: about 2.6%.
NadD inh: blocks S. aureus nicotinate mononucleotide adenylyltransferase; purified NadD enzyme, colorimetric absorbance read-out; inhibition, % at 20 µM; 360,000 compounds, 0.78% hits; AID 602399; in the data active = inhibition above about 26%
STEP inh: inhibitors of human striatal-enriched phosphatase STEP | AID 588621 | P54829 | 360,000 compounds, 0.25% hits | recombinant STEP, OMFP fluorogenic substrate, fluorescence | inhibition, % at 20 µM;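 active = inhibition at 20 µM, scaled per plate between control wells, above about 37%, limit read from the data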;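 also: 0% = DMSO with enzyme and substrate and 100% = substrate only without enzyme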
Target sequence (P54829 whole entry, looked up): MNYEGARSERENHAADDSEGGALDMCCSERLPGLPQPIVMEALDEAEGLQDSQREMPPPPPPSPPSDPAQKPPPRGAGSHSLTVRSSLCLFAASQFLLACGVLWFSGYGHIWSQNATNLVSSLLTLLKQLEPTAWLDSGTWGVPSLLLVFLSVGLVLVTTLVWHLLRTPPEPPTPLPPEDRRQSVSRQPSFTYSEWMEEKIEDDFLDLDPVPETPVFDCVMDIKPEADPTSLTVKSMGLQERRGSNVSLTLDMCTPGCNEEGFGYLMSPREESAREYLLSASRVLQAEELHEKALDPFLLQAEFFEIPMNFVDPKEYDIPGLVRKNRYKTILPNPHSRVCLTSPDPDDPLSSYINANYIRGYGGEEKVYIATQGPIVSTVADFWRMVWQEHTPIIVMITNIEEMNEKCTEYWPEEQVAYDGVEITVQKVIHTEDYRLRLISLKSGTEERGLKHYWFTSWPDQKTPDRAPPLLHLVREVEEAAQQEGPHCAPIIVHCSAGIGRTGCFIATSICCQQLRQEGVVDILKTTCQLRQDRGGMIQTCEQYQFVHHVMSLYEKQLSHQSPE
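Material: STEP (striatal-enriched tyrosine phosphatase) enzyme, cell-free; Compound dosing: 20 µM single dose in 1% DMSO; Technique: fluorescence read at 480 nm ex / 540 nm em; Times: reaction 20 min, ambient temperature; Medium: 50 mM Bis-Tris pH 6.0 with 2.5 mM DTT and 0.005% Tween 20; Also added: OMFP at 25 µM.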
rCAG RNA binder: r(CAG) repeat RNA binding; TO-PRO-1 dye displacement fluorescence; inhibition, % at 3 µM; 370,000 compounds, 1.3% hits;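 active = inhibition above the plate cutoff, the mean of all test compounds on that plate plus 3 SD, cut at about 35% in these data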;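 also: 0% = DMSO alone and 100% = 100 µM mitoxantrone as full dye displacement; higher means more dye released from RNA so lower well fluorescence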
LMPTP inh: blocks human LMPTP phosphatase | AID 651560 | inhibition, % at 20 µM | recombinant LMPTP-A, OMFP fluorogenic substrate, fluorescence intensity | P24666 | 360,000 compounds, 0.22% hits;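 active = compounds that cut the enzyme signal by at least half of the control window in the single-dose screen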;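 also: plate controls were DMSO wells with enzyme plus substrate for no effect and substrate without enzyme for full effect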
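Assay system: LMPTP-A enzyme. Input: 0.625 nM LMPTP-A final. Probe or stimulus: 400 µM OMFP. Compound dosing: single 20 µM dose. Schedule: 50 min dark incubation at room temperature. Detection: fluorescence intensity of OMFP turnover product. Read-out: percent inhibition versus substrate-only and uninhibited controls. Benchmarks: no-enzyme low control, uninhibited high control.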
Scp-1 inhibitor: blocks human Scp-1 phosphatase activity; Q9GZU7; AID 493091; 340,000 compounds, 0.88% hits; inhibition, % at 20 µM; Recombinant Scp1, phosphopeptide, malachite green phosphate absorbance;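 active = inhibition above about 50% at 20 µM, limit read from the data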;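 also: plate controls were DMSO wells with enzyme for no effect and wells lacking enzyme for full effect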
Target sequence (Q9GZU7 76-261 limits assumed): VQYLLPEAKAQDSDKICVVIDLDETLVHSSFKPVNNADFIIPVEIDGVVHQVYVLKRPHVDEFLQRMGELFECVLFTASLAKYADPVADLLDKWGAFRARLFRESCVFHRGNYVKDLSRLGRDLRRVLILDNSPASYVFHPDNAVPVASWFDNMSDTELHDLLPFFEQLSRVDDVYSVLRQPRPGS
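Material – SCP-1 phosphatase catalytic domain, residues 76-261 · Buffer or medium – Acidic Tris acetate buffer with magnesium and detergent · Also added – Phospho 17-mer peptide substrate · Compound – single 20 µM dose, 1% DMSO · Times – 45 min room-temperature reaction, 5 min colour, 30 min stabiliser · Technique – Phosphate-binding colour reagent, absorbance read at 630 nm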
rCAG bind conf: r(CAG) RNA repeat binding, confirmation. shares compounds with rCAG RNA binder. TO-PRO-1 dye displacement fluorescence. inhibition, % at 3 µM. 4,300 compounds, 70% hits. AID 652065;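 active = inhibition above a per-plate cutoff, the mean inhibition of sample wells plus 3 SD, cut at about 35% in these data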;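 also: loss of TO-PRO-1 fluorescence as compound displaces dye from 1x1 AA loop RNA; 0% = DMSO only wells and 100% = 100 µM mitoxantrone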
DNA CAG counter: DNA CAG dye complex inhibition counter-screen | shares compounds with rCAG RNA binder | d(CAG) DNA oligo TO-PRO-1 dye displacement, fluorescence | inhibition, % at 3 µM | 4,300 compounds, 94% hits | AID 652068;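 active = inhibition above its plate's cutoff, the mean test-well inhibition plus 3 SD, cut at about 4.8% in these data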;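 also: 0% = DNA dye mix with DMSO and 100% = 100 µM mitoxantrone; hits displace the dye from DNA and so lower well fluorescence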
* hit, by the source's call; / = not tested or not shown.

SMILES | NadD inh | STEP inh | rCAG RNA binder | LMPTP inh | Scp-1 inhibitor | rCAG bind conf | DNA CAG counter
Cc1ccccc1S(=O)(=O)N1[C@@H](c2ccccc2)C(C(=O)O)=CC[C@H]1c1ccc(Cl)cc1 | 4.7 | 1.1 | 65.4* | 0.7 | 0.6 | 74.0* | 36.4*
COc1cc(/C=C2/C(=O)NN(c3ccccc3)C2=O)cc(Br)c1O | -3.2 | 11.5 | 10.5 | 3.6 | -7.7 | / | /
CCC(C(=O)Nc1ccccc1N1CCCC1)c1cccc(C)c1 (centres undefined) | / | / | 1.4 | / | / | / | /
Cc1ccc(S(=O)(=O)N2[C@@H](c3ccc4c(c3)OCO4)C(C(=O)O)=C[C@H]2CC2CCCC2)cc1 | 4.0 | -1.0 | 67.1* | 0.7 | 8.2 | 61.4* | 25.1*
CCOC(=O)COc1ccc(/C=C2/C(=O)NN(c3ccc(F)cc3)C2=O)cc1OC | 1.9 | 6.9 | 3.4 | 2.4 | 13.9 | / | /
CCC1CCc2c(sc(NC(=O)C3CC=CCC3C(=O)O)c2C#N)C1 (centres undefined) | 2.5 | 2.4 | 58.7* | -0.8 | 31.9 | 38.9* | 11.2*
CC1(C(=O)NS(=O)(=O)c2ccc(Cl)cc2)CCN1C(=O)Cc1ccccc1 (centres undefined) | 0.7 | 0.6 | 4.4 | -1.8 | / | / | /
C=C(C)Cn1c(SCC(=O)N/N=C(\C)c2ccc(Br)cc2)nnc1-c1ccc(Br)cc1 | / | / | 5.3 | / | / | / | /
Cc1sc2ncn(CC(=O)NCc3ccccc3)c(=O)c2c1C | -3.2 | -2.7 | -0.8 | 0.4 | 2.5 | / | /
COc1ccc(C=C2SC(=S)N(CCCC(=O)Nc3ccc(C(=O)O)c(O)c3)C2=O)cc1OC | 22.6 | 0.1 | 80.5* | 10.0 | / | 75.2* | 40.6*
Cc1cc(NC(=O)CCN2C(=O)/C(=C/c3ccccc3F)SC2=S)no1 | / | / | 3.4 | / | / | / | /
Oc1ccc(/C=N/NC(=S)Nc2cccnc2)c(O)c1O | 21.0 | 15.6 | 44.5* | 84.3* | 5.8 | 38.8* | 14.9*
CC(C)CS(=O)(=O)C1=NN2C(=N)/C(=C\c3ccc(OC(=O)c4ccco4)cc3)C(=O)N=C2S1 | 8.1 | 9.9 | 80.6* | 4.6 | 68.8* | 86.8* | 66.2*
CC(C)c1ccc(OCC(=O)Nc2cccc(C(=O)Nc3ccccc3C(=O)O)c2)cc1 | 11.5 | -1.8 | 82.3* | 2.5 | -16.9 | 87.7* | 63.2*
C=CCN1C(=O)/C(=C/c2ccc(OCC(=O)O)cc2)S/C1=N/c1nccs1 | 10.1 | 2.5 | 56.2* | 0.9 | 0.3 | 57.0* | 17.4*
O=Cc1cn(CCC(=O)O)nc1-c1cccc(Br)c1 | 0.5 | -0.2 | 1.2 | 0.2 | 10.3 | / | /
COC(=O)C1CN(Cc2ccc(F)cc2)CCS(=O)(=O)N1Cc1cn(Cc2ccc(C)cc2)nn1 (centres undefined) | / | / | 2.1 | / | / | / | /
COC(=O)C12CCCN1C1C(=O)N(Cc3ccc(C(N)=O)cc3)CC1C2 (centres undefined) | / | / | 4.8 | / | / | / | /
O=C(COC(=O)c1cc(-c2ccc(Cl)s2)nc2ccccc12)NCc1ccco1 | 10.1 | 0.9 | 36.5* | 3.0 | -10.3 | 14.8 | 6.6*
COc1cc(/C=C2/C(=O)NN(c3ccc(Cl)cc3)C2=O)cc(OC)c1O | -1.9 | 3.7 | 37.2* | 1.5 | -7.7 | 13.4 | 4.5*
O=C(O)c1ccccc1NC(=O)c1cc(-c2ccccc2)nc2ccccc12 | -0.5 | -1.8 | 56.4* | -1.1 | 3.6 | 61.9* | 21.9*
CCCCC1=CC2=C(c3ccco3)C(=O)C(C)(OC(=O)c3ccc(OC)cc3)C(=O)C2=CN1Cc1ccccc1 (centres undefined) | 9.5 | 2.8 | 3.0 | 3.0 | 1.6 | / | /
COC(=O)[C@@]12CCCCC3=C1N(CCC3)C(=O)[C@H]2CC(=O)N1CCN(C(=O)C2CC2)CC1 | / | / | 0.3 | / | / | / | /
O=C(NC(=S)Nc1ccc(S(=O)(=O)Nc2nccs2)cc1)c1ccc(F)cc1 | 5.5 | -2.7 | 52.9* | 0.0 | -7.1 | 37.9* | 13.8*
CCOC(=O)c1sc(/N=C/N(C)C)c(C(=O)OCC)c1C | -1.6 | 1.8 | -0.8 | -1.4 | -2.2 | / | /
SMILES | NadD inh | STEP inh | rCAG RNA binder | LMPTP inh | Scp-1 inhibitor | rCAG bind conf | DNA CAG counter
CN(C)S(=O)(=O)c1ccc(S(=O)(=O)Nc2ccc3c(c2)oc2ccccc23)cc1 | 7.1 | -1.5 | 49.0* | 5.0 | -9.5 | 57.1* | 19.2*
COc1ccc(-c2ccc(-c3noc(-c4ccco4)n3)c(OC)n2)cc1 | 6.8 | -1.2 | 10.9 | 0.9 | -4.4 | / | /
COc1ccc(CCN(Cc2cccs2)S(=O)(=O)c2ccc(C)s2)cc1OC | / | / | 5.5 | / | / | / | /
COc1ccccc1CNc1nc(NCc2ccccc2OC)c2sccc2n1 | 8.0 | 1.2 | 3.6 | 22.6 | / | / | /
COc1ccc(NC(=O)Nc2ccc3c(c2)C(=O)N([C@H](C)CO)C[C@@H](C)[C@@H](CN(C)Cc2ccc4c(c2)OCO4)OCCCC[C@H](C)O3)cc1 | / | / | 6.1 | / | / | / | /
COc1ccccc1NC(=O)c1ccc(NS(=O)(=O)c2ccc(F)c(F)c2F)cc1 | -4.6 | -8.0 | 44.2* | -1.9 | -10.4 | 27.9 | 6.1*
NS(=O)(=O)c1cccc(C(=O)NC2CCSc3ccccc32)c1 (centres undefined) | 4.0 | 0.2 | 3.5 | 0.0 | -3.4 | / | /
O=C1Nc2ccc(Br)cc2C12NNc1ccccc1O2 (centres undefined) | -1.1 | -11.7 | 61.3* | 4.1 | -8.5 | 57.9* | 47.5*
Cc1ccc(OCC(=O)Nc2cc(NC(=O)COc3ccc(C)cc3)cc(C(=O)O)c2)cc1 | 5.8 | 1.6 | 70.0* | 1.5 | 13.9 | 64.4* | 25.2*
Cc1ccc2[nH]c(C(=O)N/N=C/c3ccccc3C(=O)O)c(-c3ccccc3)c2c1 | 5.7 | -2.4 | 54.8* | 0.7 | -13.1 | 36.0* | 9.0*
O=C1NC(=S)SC1=Cc1ccccc1Cl | -2.1 | -0.7 | 17.3 | 2.2 | 4.6 | / | /
O=[N+]([O-])c1cccc(NC(=S)Nc2nc(-c3ccccc3Cl)cs2)c1 | 18.6 | 5.3 | 39.1* | 2.6 | 4.7 | 36.1* | 27.8*
Cc1ccc(S(=O)(=O)NC(=O)C2(C)CCN2C(=O)C2(c3ccc(Cl)cc3)CC2)nc1 (centres undefined) | 1.2 | -0.2 | 8.9 | -0.7 | / | / | /
O=C(Nc1ccccc1)Nc1nc(-c2ccccc2)cs1 | -7.4 | 3.2 | 43.2* | 0.3 | -7.9 | 12.3 | 15.1*
COC(=O)C[C@H]1CC[C@H]2[C@@H](COc3ccc(NC(=O)Nc4ccccc4)cc3C(=O)N2C)O1 | / | / | 0.6 | / | / | / | /
O=C(NCc1ccco1)C1CCCN(c2ncccn2)C1 (centres undefined) | / | / | 1.4 | / | / | / | /
COc1ccc([N+](=O)[O-])cc1NC(=O)CS(=O)(=O)c1ccc(C)cc1 | -7.2 | -1.1 | 2.4 | 0.0 | -2.1 | / | /
